{
  "source": "ChEMBL document CHEMBL3792386",
  "about": "“Design, Synthesis, and Biological Evaluation of Novel Selenium (Se-NSAID) Molecules as Anticancer Agents” (J Med Chem, 2016)",
  "key": {"[1]": {"tested_on": "NCI-H460", "experiment": "Antiproliferative activity against human NCI-H460 cells assessed as reduction in cell viability after 48 hrs by MTT assay", "type": "functional, cell-based", "settings": "NCI-H460, 48 h", "method_in_brief": "(§1)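 3000 cells/well incubated in triplicate with serial concentrations of compound for 24, 48 or 72 h at 37 °C. MTT (5.0 mg/mL solution) added 3 h before the end. Formazan dissolved in DMSO, absorbance read at 570 and 630 nm. Viability normalised to vehicle control. IC50 from non-linear regression (variable slope), mean ± SD of triplicates.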"}, "[2]": {"tested_on": "HepG2", "experiment": "Antiproliferative activity against human HepG2 cells assessed as reduction in cell viability after 72 hrs by MTT assay", "type": "functional, cell-based", "settings": "HepG2, 72 h", "method_in_brief": "as §1"}, "[3]": {"experiment": "Antiproliferative activity against human SKOV3 cells assessed as reduction in cell viability after 24 hrs by MTT assay", "type": "functional, cell-based", "settings": "SK-OV-3, 24 h", "method_in_brief": "as §1"}, "[4]": {"tested_on": "NHDF", "experiment": "Cytotoxicity against human NHDF at 1 to 10 uM after 48 hrs by MTT assay", "type": "cell-based", "method_in_brief": "(§2)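 Cells (HCT116, nHDF in serum-free fibroblast medium with growth kit, or MEFs) exposed to increasing compound concentrations for 48 h at 37 °C. Viability read by MTT: 3000 cells/well, triplicate, MTT 3 h before end, formazan in DMSO, absorbance 570/630 nm. Mean ± SD.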"}, "[5]": {"tested_on": "MEF", "experiment": "Cytotoxicity against mouse MEF at 1 to 10 uM after 48 hrs by MTT assay", "type": "cell-based", "method_in_brief": "as §2"}, "[6]": {"tested_on": "HCT-116", "experiment": "Cytotoxicity against human HCT116 cells assessed as reduction in cell viability after 48 hrs MTT assay", "type": "functional, cell-based", "method_in_brief": "as §2"}, "[7]": {"tested_on": "HCT-116", "experiment": "Induction of cell cycle arrest in human HCT116 cells assessed as accumulation at S phase at 5 uM after 12 hrs by propidium iodide staining-based flow cytometry (reference value: 55%)", "type": "functional"}, "[8]": {"tested_on": "HCT-116", "experiment": "Induction of cell cycle arrest in human HCT116 cells assessed as accumulation at G1 phase at 5 uM after 12 hrs by propidium iodide staining-based flow cytometry (reference value: 35%)", "type": "functional"}, "[9]": {"tested_on": "HCT-116", "experiment": "Induction of cell cycle arrest in human HCT116 cells assessed as reduction of G2/M phase at 5 uM after 24 hrs by propidium iodide staining-based flow cytometry (reference value: 24%)", "type": "functional", "design": "scale not given: the % may be the effect or the level left"}, "[10]": {"tested_on": "HCT-116", "experiment": "Induction of cell cycle arrest in human HCT116 cells assessed as accumulation at G1 phase at 5 uM after 24 hrs by propidium iodide staining-based flow cytometry (reference value: 28%)", "type": "functional"}, "[11]": {"experiment": "Effect on cell cycle in human HCT116 cells assessed as upregulation of cyclin p21 expression after 24 hrs by Western blot method", "type": "functional, cell-based", "settings": "HCT-116", "method_in_brief": "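CRC cells treated at indicated doses for 24 h. Whole-cell lysates made in RIPA buffer with protease and phosphatase inhibitors and cleared at 15,000 rpm for 10 min. Resolved on 4-12% gels, transferred to PVDF, probed for cell-cycle proteins, detected by ECL. Membranes stripped for sequential probing.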"}, "[12]": {"tested_on": "HCT-116", "experiment": "Induction of apoptosis in human HCT116 cells assessed as live cells at 2.5 uM after 24 hrs by annexin V/7-ADD staining-based flow cytometry (reference value: 90.05%)", "type": "functional"}, "[13]": {"tested_on": "HCT-116", "experiment": "Induction of apoptosis in human HCT116 cells assessed as dead cells at 5 uM after 24 hrs by annexin V/7-ADD staining-based flow cytometry (reference value: 3.10%)", "type": "functional"}, "[14]": {"tested_on": "HCT-116", "experiment": "Induction of apoptosis in human HCT116 cells assessed as live cells at 5 uM after 24 hrs by annexin V/7-ADD staining-based flow cytometry (reference value: 90.05%)", "type": "functional"}, "[15]": {"tested_on": "HCT-116", "experiment": "Induction of apoptosis in human HCT116 cells assessed as early apoptotic cells at 5 uM after 24 hrs by annexin V/7-ADD staining-based flow cytometry (reference value: 5.20%)", "type": "functional"}, "[16]": {"tested_on": "HCT-116", "experiment": "Induction of apoptosis in human HCT116 cells assessed as dead cells at 10 uM after 24 hrs by annexin V/7-ADD staining-based flow cytometry (reference value: 3.10%)", "type": "functional"}, "[17]": {"tested_on": "HCT-116", "experiment": "Induction of apoptosis in human HCT116 cells assessed as late apoptotic cells at 2.5 uM after 24 hrs by 7-ADD and caspase 3/7 activity-based flow cytometry (reference value: 1.70%)", "type": "functional"}, "[18]": {"tested_on": "HCT-116", "experiment": "Induction of apoptosis in human HCT116 cells assessed as live cells at 2.5 uM after 24 hrs by 7-ADD and caspase 3/7 activity-based flow cytometry (reference value: 92.60%)", "type": "functional"}, "[19]": {"tested_on": "HCT-116", "experiment": "Induction of apoptosis in human HCT116 cells assessed as early apoptotic cells at 2.5 uM after 24 hrs by 7-ADD and caspase 3/7 activity-based flow cytometry (reference value: 2.45%)", "type": "functional"}, "[20]": {"tested_on": "HCT-116", "experiment": "Induction of apoptosis in human HCT116 cells assessed as live cells at 5 uM after 24 hrs by 7-ADD and caspase 3/7 activity-based flow cytometry (reference value: 92.60%)", "type": "functional"}, "[21]": {"tested_on": "HCT-116", "experiment": "Induction of ROS generation in human HCT116 cells at 5 uM after 6 hrs by flow cytometry (reference value: 6%)", "type": "functional"}, "[22]": {"tested_on": "HCT-116", "experiment": "Induction of ROS generation in human HCT116 cells at 5 uM after 24 hrs by flow cytometry (reference value: 12.42%)", "type": "functional"}, "[23]": {"tested_on": "HCT-116", "experiment": "Induction of ROS generation in human HCT116 cells at 10 uM after 3 hrs by flow cytometry (reference value: 8.06%)", "type": "functional"}, "[24]": {"tested_on": "HCT-116", "experiment": "Induction of ROS generation in human HCT116 cells at 10 uM after 24 hrs by flow cytometry (reference value: 12.42%)", "type": "functional"}, "[25]": {"tested_on": "MDA-MB-231", "experiment": "Antiproliferative activity against human MDA-MB-231 cells assessed as reduction in cell viability after 24 hrs by MTT assay", "type": "functional, cell-based", "settings": "MDA-MB-231, 24 h", "method_in_brief": "as §1"}, "[26]": {"tested_on": "MDA-MB-231", "experiment": "Antiproliferative activity against human MDA-MB-231 cells assessed as reduction in cell viability after 72 hrs by MTT assay", "type": "functional, cell-based", "settings": "MDA-MB-231, 72 h", "method_in_brief": "as §1"}, "[27]": {"experiment": "Antiproliferative activity against human PANC1 cells assessed as reduction in cell viability after 48 hrs by MTT assay", "type": "functional, cell-based", "settings": "PANC-1, 48 h", "method_in_brief": "as §1"}, "[28]": {"tested_on": "UACC-903", "experiment": "Antiproliferative activity against human UACC-903 cells assessed as reduction in cell viability after 24 hrs by MTT assay", "type": "functional, cell-based", "settings": "UACC-903, 24 h", "method_in_brief": "as §1"}, "[29]": {"tested_on": "UACC-903", "experiment": "Antiproliferative activity against human UACC-903 cells assessed as reduction in cell viability after 48 hrs by MTT assay", "type": "functional, cell-based", "settings": "UACC-903, 48 h", "method_in_brief": "as §1"}, "[30]": {"tested_on": "UACC-903", "experiment": "Antiproliferative activity against human UACC-903 cells assessed as reduction in cell viability after 72 hrs by MTT assay", "type": "functional, cell-based", "settings": "UACC-903, 72 h", "method_in_brief": "as §1"}, "[31]": {"tested_on": "RKO", "experiment": "Antiproliferative activity against human RKO cells assessed as reduction in cell viability after 48 hrs by MTT assay", "type": "functional, cell-based", "method_in_brief": "as §1"}, "[32]": {"tested_on": "RKO", "experiment": "Antiproliferative activity against human RKO cells assessed as reduction in cell viability after 72 hrs by MTT assay", "type": "functional, cell-based", "method_in_brief": "as §1"}, "[33]": {"experiment": "Antiproliferative activity against human HCT116 cells assessed as reduction in cell viability after 24 hrs by MTT assay", "type": "functional, cell-based", "settings": "HCT-116, 24 h", "method_in_brief": "as §1"}, "[34]": {"experiment": "Antiproliferative activity against human HCT116 cells assessed as reduction in cell viability after 48 hrs by MTT assay", "type": "functional, cell-based", "settings": "HCT-116, 48 h", "method_in_brief": "as §1"}, "[35]": {"experiment": "Antiproliferative activity against human DU145 cells assessed as reduction in cell viability after 72 hrs by MTT assay", "type": "functional, cell-based", "settings": "DU-145, 72 h", "method_in_brief": "as §1"}},
  "note": "The source made the active and inactive calls. The rule behind the calls is not given here.",
  "data": [
    {"smiles": "CC(=O)Oc1ccccc1C(=O)NCC[Se]C#N", "values": [
      {"measurement": "IC50", "setting": "[1]", "value": 2400, "unit": "nM"},
      {"measurement": "IC50", "setting": "[2]", "value": 4300, "unit": "nM"},
      {"measurement": "IC50", "setting": "[3]", "value": "> 50000", "unit": "nM"},
      {"measurement": "Activity", "setting": "[4]", "value": "Non-toxic"},
      {"measurement": "Activity", "setting": "[5]", "value": "Non-toxic"},
      {"measurement": "Activity", "setting": "[6]", "value": "Active"},
      {"measurement": "Activity", "setting": "[7]", "value": 14, "unit": "%"},
      {"measurement": "Activity", "setting": "[8]", "value": 62, "unit": "%"},
      {"measurement": "Activity", "setting": "[9]", "value": 19, "unit": "%"},
      {"measurement": "Activity", "setting": "[10]", "value": 68, "unit": "%"},
      {"measurement": "Activity", "setting": "[11]", "value": "Dose-dependent effect"},
      {"measurement": "Activity", "setting": "[12]", "value": 76.8, "unit": "%"},
      {"measurement": "Activity", "setting": "[13]", "value": 1.3, "unit": "%"},
      {"measurement": "Activity", "setting": "[14]", "value": 31.2, "unit": "%"},
      {"measurement": "Activity", "setting": "[15]", "value": 36.15, "unit": "%"},
      {"measurement": "Activity", "setting": "[16]", "value": 1.6, "unit": "%"},
      {"measurement": "Activity", "setting": "[17]", "value": 9.05, "unit": "%"},
      {"measurement": "Activity", "setting": "[18]", "value": 60.4, "unit": "%"},
      {"measurement": "Activity", "setting": "[19]", "value": 28.45, "unit": "%"},
      {"measurement": "Activity", "setting": "[20]", "value": 20.55, "unit": "%"},
      {"measurement": "Activity", "setting": "[21]", "value": 13.12, "unit": "%"},
      {"measurement": "Activity", "setting": "[22]", "value": 66.42, "unit": "%"},
      {"measurement": "Activity", "setting": "[23]", "value": 9, "unit": "%"},
      {"measurement": "Activity", "setting": "[24]", "value": 80.54, "unit": "%"},
      {"measurement": "IC50", "setting": "[25]", "value": 21100, "unit": "nM"},
      {"measurement": "IC50", "setting": "[26]", "value": 6000, "unit": "nM"},
      {"measurement": "IC50", "setting": "[27]", "value": 2100, "unit": "nM"},
      {"measurement": "IC50", "setting": "[28]", "value": 24300, "unit": "nM"},
      {"measurement": "IC50", "setting": "[29]", "value": 4000, "unit": "nM"},
      {"measurement": "IC50", "setting": "[30]", "value": 2900, "unit": "nM"},
      {"measurement": "IC50", "setting": "[31]", "value": 2200, "unit": "nM"},
      {"measurement": "IC50", "setting": "[32]", "value": 2900, "unit": "nM"},
      {"measurement": "IC50", "setting": "[33]", "value": 16200, "unit": "nM"},
      {"measurement": "IC50", "setting": "[34]", "value": 2500, "unit": "nM"},
      {"measurement": "IC50", "setting": "[35]", "value": 2900, "unit": "nM"}
    ]}
  ]
}
